Here are results for 58 compounds from PubChem BioAssay AID504382 (The Scripps Research Institute Molecular Screening Center, 2011).

The whole screen tested about 2,500 compounds, of which about 460 (18%) were called active. The list is a sample of the results. Unmarked numbers belong to inactive results.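 The calls were made as follows: active = mean activation above a cutoff of low control average plus 3 SD from the earlier screen (cut at about 12% in these data); inactive = the rest.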

A short description of the test: compound fluorescence interference without thin filaments, confirmation, artefact control for cardiac RTF calcium sensitizer project, biochemical (AID 504382). The following applies: IANBD fluorescence interference counterscreen, buffer, EC20 Ca2+; at 7.2 µM; stronger effect = higher value; scaled: EC20 calcium 0, EC100 calcium 100. In short, it runs like this:
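timing = compound incubation 15 min at 25 °C before fluorescence reading | technique = fluorescence at 480 nm excitation, 540 nm emission | evaluation = interference relative to controls | replication = triplicate wells per compound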
In general terms: A counterscreen serves to expose hits that act by an unwanted route or on another target.
As to `CC/C(=N/Nc1cccc(C)c1)c1cnnc(SC)n1`, the fluorescence artifact activation was 3.63%.

Consider `CCN(CC)C1=CC2=CC(=C(C#N)C#N)CCC2CC1` (stereo not drawn), for which the fluorescence artifact activation was 0.13%.

Turning to `O=C(NCc1ccco1)C1Cc2ccccc2CN1C(=O)c1ccco1` (stereo not drawn), the fluorescence artifact activation was 1040% (active).

For the compound `CC(C)(C)c1ccc(-c2n[nH]c(=S)n2CC2CCCO2)cc1` (stereo not drawn), the fluorescence artifact activation is 34.7% (active).

Regarding `COC(=O)c1cc2c(C)c(C)c3ccccn3c-2c1C(=O)OC`, the fluorescence artifact activation was 0.46%.

As for `O=C(O)C1CCCCC1C(=O)Nc1ccc(-c2ccccc2)cc1` (stereo not drawn), the fluorescence artifact activation is 0.17%.

Consider `NC(=O)NC(=O)COC(=O)c1cccc(NS(=O)(=O)/C=C/c2ccccc2)c1`, for which the fluorescence artifact activation was 6.11%.

For `CCN1CCc2c(sc(NC(=O)c3ccc(S(=O)(=O)N(C)c4ccccc4)cc3)c2C(=O)NC)C1`, the fluorescence artifact activation is 0.31%.

Turning to `COc1ccc(/C(C)=N/N2C(=O)c3ccccc3NC2c2ccc(O)c(OC)c2)cc1` (stereo not drawn), the fluorescence artifact activation was 0.69%.

`Cc1ccc(/C=C2\Oc3c(ccc(O)c3CN3CCN(CCO)CC3)C2=O)cc1`: the fluorescence artifact activation was 4.11%.

Consider `C/C(=N\Nc1ccc([N+](=O)[O-])cc1[N+](=O)[O-])c1cccnc1`, for which the fluorescence artifact activation is 0.07%.

`COc1cc(C(=O)Nc2ccc(Cl)c(C(F)(F)F)c2)cc(OC)c1OC`: the fluorescence artifact activation is 0.1%.

With `CN(C)c1ccc(/C=C2\C(=N)N3N=C(CC(=O)N4CCCCC4)SC3=NC2=O)cc1`, the fluorescence artifact activation is 11.2%.

As to `COc1ccc(-c2onc3ccc(C(C)=O)cc23)cc1`, the fluorescence artifact activation is 5.91%.

As to `COc1ccccc1NS(=O)(=O)c1cc(NC(=O)c2cc3ccccc3oc2=O)ccc1C`, the fluorescence artifact activation is 16.8% (active).

As for `Cc1nccc(-c2cccc(N/N=C(\C#N)C(=O)c3ccccc3)c2)n1`, the fluorescence artifact activation was -0.02%.

Regarding `Cc1ccc(C)c(OCCN2C(=O)NC3(CCc4ccccc4C3)C2=O)c1` (stereo not drawn), the fluorescence artifact activation is 0.24%.

`C=CCn1cccc(C(=O)Nc2ccc(OC)c(Cl)c2)c1=O`: the fluorescence artifact activation was 0.54%.

On to `Fc1ccc(-c2nnc(-c3ccc(Cl)cc3Cl)o2)cc1`, for which the fluorescence artifact activation is 12.9% (active).

As to `Cc1ccc(CN2CCN(Cc3ccc(-n4cccn4)cc3C)CC2CCO)cc1` (stereo not drawn), the fluorescence artifact activation was 37.2% (active).

In the case of `O=C(N/N=C/c1ccc2c(c1)OCO2)/C(=C/c1ccc2c(c1)OCO2)NC(=O)c1ccccc1`, the fluorescence artifact activation is 0.46%.

Consider `CCCOc1cc(N(CC)CC)ccc1/C=C(/C#N)c1nc2ccc(C)cc2[nH]1`, for which the fluorescence artifact activation is 12.4% (active).

Consider `Cc1ccc(NC(=O)O/N=C/c2ccc(F)cc2)cc1`, for which the fluorescence artifact activation is 0.14%.

With `C(=N\Nc1nnnn1-c1ccccc1)/c1ccncc1`, the fluorescence artifact activation is 0.02%.

Take `COCc1cc(C)n(CC(=O)Nc2ccccc2C(=O)OC)c(=O)c1C#N`: the fluorescence artifact activation is 5.24%.

In the case of `COc1ccc(C2c3ccc(O)cc3Oc3ncn(CCN4CCOCC4)c(=N)c32)cc1OC` (stereo not drawn), the fluorescence artifact activation is 5.12%.

Take `COC(=O)[C@H](Cc1ccccc1)NC(=O)Nc1ccc(OC)cc1`: the fluorescence artifact activation is 0.02%.

`CCOc1ccc(NC(=O)/C(C#N)=C/c2ccc(N3CCCC3)c(C)c2)cc1`: the fluorescence artifact activation is 0.06%.

On to `CCn1c(O)c(/C=N/N=C/c2ccccc2)c2ccc(C3=NNC(=O)CC3)cc21`, for which the fluorescence artifact activation was 0.02%.

On to `Cc1ccc(CNC(=O)CCn2cc(-c3ccc(C)cc3)nc2-c2ccncc2)cc1`, for which the fluorescence artifact activation is 18.1% (active).

As for `CC(C(=O)NNS(=O)(=O)c1cccc(C(F)(F)F)c1)n1nnc(N2CCOCC2)n1` (stereo not drawn), the fluorescence artifact activation is 0.4%.

With `CCN(CC)c1ccc(/C=C/c2cccc[n+]2C)c(OC)c1`, the fluorescence artifact activation is 22.6% (active).

Regarding `CSc1ccc(Cl)c(C(=O)NNC(=O)c2csc(N3CCOCC3)n2)c1`, the fluorescence artifact activation is 2.41%.

With `N#C/C(=C/c1ccc(N2CCCCC2)o1)C(=O)Nc1ccc2ccccc2c1`, the fluorescence artifact activation was 52.8% (active).

In the case of `CCOC(=O)c1c(NC(=O)CSc2nc3cc(Cl)ccc3c(=O)n2Cc2ccco2)sc(C(=O)N(C)C)c1C`, the fluorescence artifact activation was 0%.

As to `CCC12CN3CCN(CC(C3)/C1=N\NC(=O)Nc1ccccc1)C2`, the fluorescence artifact activation was -0.04%.

As for `CC1(C)CCN2CCC(C)(C)c3c(O)ccc1c32`, the fluorescence artifact activation is 11.3%.

Take `O=C(COC(=O)C1(c2ccc(F)cc2)CCCC1)N1CCN(C(=O)c2ccco2)CC1`: the fluorescence artifact activation was 0%.

On to `CC(=O)n1c(C=Nc2ccc(Cl)cc2)c(O)c2ccccc21`, for which the fluorescence artifact activation was 0.42%.

In the case of `COc1ccc(CN2CCC(=O)N([C@H](CO)c3ccccc3)CC2)cc1`, the fluorescence artifact activation was 6.01%.

Take `COC(C(=O)Nc1c(F)cccc1F)c1ccccc1` (stereo not drawn): the fluorescence artifact activation is 0.18%.

As to `CCC(=O)N1CCC2(CC1)Oc1ccc(Cl)cc1C(=O)C21CC(c2cccnc2)=NO1` (stereo not drawn), the fluorescence artifact activation is 5.01%.

With `CCOC(=O)c1sc2nc(C)nc(SCC(=O)NC3CCS(=O)(=O)C3)c2c1C` (stereo not drawn), the fluorescence artifact activation was 8.03%.

Regarding `C=CCn1c(COc2cccc(C)c2)nnc1SCn1nnc2ccccc2c1=O`, the fluorescence artifact activation is 0.03%.

As for `CCN(CC)C(=S)SCC(=O)c1c(C)[nH]c2ccccc12`, the fluorescence artifact activation was 7.38%.

`O=c1c(-c2ccc(O)cc2O)coc2cc(O)cc(O)c12`: the fluorescence artifact activation is 0.09%.

Consider `CCCCOc1ccc(C2OC34CCCCC3C(C#N)(C#N)C2(C#N)C(=N)O4)cc1` (stereo not drawn), for which the fluorescence artifact activation is 0.1%.

With `CC(=O)Nc1ccc(S(=O)(=O)NCCC(=O)OCC(=O)c2cc(C)ccc2C)cc1`, the fluorescence artifact activation is 0.05%.

In the case of `CC1=NN(c2ccc(Br)cc2)C(=O)/C1=C/c1ccc(-c2ccccc2C(=O)O)o1`, the fluorescence artifact activation was 0.09%.

On to `CN(C)C(CNC(=O)CSc1nc2ccccc2c(=O)n1Cc1ccco1)c1ccccc1` (stereo not drawn), for which the fluorescence artifact activation is -0.06%.

`O=C(Nc1cccc2c1N(C(=O)c1ccco1)CCC2)c1ccco1`: the fluorescence artifact activation is 5.02%.

For `O=C1CCNc2ccc(-c3ccccc3)cc21`, the fluorescence artifact activation is 0.1%.

For the compound `Cc1c(C(=O)NC2CC2)oc2ccccc12`, the fluorescence artifact activation was 0.04%.

With `CC(=O)c1cccc(NC(=S)NC2CCCCC2)c1`, the fluorescence artifact activation was 0.08%.

For the compound `O=[N+]([O-])c1ccc(/C=C/C2=NN(c3ccccc3)C(c3ccco3)C2)cc1` (stereo not drawn), the fluorescence artifact activation was 6.35%.

For the compound `CCN(CC)c1ccc(/C=C(\C#N)C(=O)NCc2ccccc2)cc1`, the fluorescence artifact activation was 13.8% (active).

Regarding `CC1(C)CC2(CCCN(C(=S)Nc3ccccc3)C2)CCO1` (stereo not drawn), the fluorescence artifact activation was 0.12%.

For the compound `Cc1ccc(CNC(=O)c2cccc3c2C(=O)c2ccc(N4CCCCC4)cc2S3(=O)=O)cc1`, the fluorescence artifact activation is -0.01%.
